Test results published in ChEMBL document CHEMBL4765336, “Discovery of coumarin derivatives as potent and selective cyclin-dependent kinase 9 (CDK9) inhibitors with high antitumour activity” (Eur J Med Chem, 2020).

Tests used:
[1] = target: CDK2/Cyclin A2 (Homo sapiens, UniProt P24941); experiment: Inhibition of CDK2/Cyclin A (unknown origin) preincubated for 20 mins followed by ATP addition and measured after 120 mins in presence of [33P-gamma] ATP by hotspot kinase assay; assay type: protein-complex assay
Summary of the method: (§1)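 Radiometric filter-binding assay: kinase and substrate in 20 mM Hepes pH 7.5, 10 mM MgCl2, 1 mM EGTA, 0.02% Brij35, 0.02 mg/mL BSA, 0.1 mM Na3VO4, 2 mM DTT, 1% DMSO. Compound (top 1/10/27 μM, 3-fold serial dilutions) preincubated 20 min at 25 °C. ATP plus [γ-33P]ATP added to 10 μM final, reacted 120 min at 25 °C. IC50 from curve fit, duplicate mean.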

[2] = system: MV4-11; experiment: Antiproliferative activity against human MV4-11 cells assessed as inhibition of cell growth incubated for 72 hrs by Celltiter-Glo luminescent assay; assay type: functional, cell-based; settings: MV4-11, 72 h
Summary of the method: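 Cells seeded in growth medium and held overnight at 37 °C; medium-only wells served as background. DMSO stocks were diluted in medium to 3× final and added; cells incubated 72 h at 37 °C, 5% CO2. Viability read by CellTiter-Glo luminescence after 60 min at room temperature. IC50 from curve fit, mean of duplicate.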

[3] = target: CDK9/cyclin T1 (Homo sapiens, UniProt P50750); experiment: Inhibition of CDK9/Cyclin T1 (unknown origin) preincubated for 20 mins followed by ATP addition and measured after 120 mins in presence of [33P-gamma] ATP by hotspot kinase assay; assay type: protein-complex assay
Sequence of CDK9/cyclin T1 (O60563 whole entry): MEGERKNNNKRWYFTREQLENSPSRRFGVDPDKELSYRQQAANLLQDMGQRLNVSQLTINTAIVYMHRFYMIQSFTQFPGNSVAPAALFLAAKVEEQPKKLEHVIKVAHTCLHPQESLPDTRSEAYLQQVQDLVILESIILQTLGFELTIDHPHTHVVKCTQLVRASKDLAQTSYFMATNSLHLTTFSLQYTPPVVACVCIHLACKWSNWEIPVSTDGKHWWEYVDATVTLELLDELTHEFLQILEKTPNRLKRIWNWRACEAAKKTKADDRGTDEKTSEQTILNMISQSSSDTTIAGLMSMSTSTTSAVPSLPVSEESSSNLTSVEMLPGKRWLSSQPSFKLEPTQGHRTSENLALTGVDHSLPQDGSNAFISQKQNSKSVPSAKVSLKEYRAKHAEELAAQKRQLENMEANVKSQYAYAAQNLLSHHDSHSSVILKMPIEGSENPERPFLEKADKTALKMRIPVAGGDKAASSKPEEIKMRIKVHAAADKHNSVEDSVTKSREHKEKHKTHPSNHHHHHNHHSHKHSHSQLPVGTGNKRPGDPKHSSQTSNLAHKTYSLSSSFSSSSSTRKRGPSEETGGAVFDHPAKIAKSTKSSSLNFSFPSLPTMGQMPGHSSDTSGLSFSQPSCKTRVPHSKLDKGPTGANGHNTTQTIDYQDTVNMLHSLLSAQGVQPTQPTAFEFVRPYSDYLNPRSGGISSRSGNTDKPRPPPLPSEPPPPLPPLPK
Sequence of CDK9/cyclin T1 (P50750 whole entry): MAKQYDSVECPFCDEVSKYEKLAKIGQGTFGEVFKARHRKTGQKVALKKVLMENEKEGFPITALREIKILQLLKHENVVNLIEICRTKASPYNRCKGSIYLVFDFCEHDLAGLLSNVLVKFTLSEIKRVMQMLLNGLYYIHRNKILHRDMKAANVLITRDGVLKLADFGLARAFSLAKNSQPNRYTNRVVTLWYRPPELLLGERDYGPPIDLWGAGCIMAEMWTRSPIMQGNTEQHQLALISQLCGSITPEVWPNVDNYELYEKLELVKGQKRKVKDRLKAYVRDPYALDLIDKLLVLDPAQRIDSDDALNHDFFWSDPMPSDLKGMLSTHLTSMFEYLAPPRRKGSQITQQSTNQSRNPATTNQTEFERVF

[4] = target: CDK2/Cyclin A2 (Homo sapiens) (UniProt P24941+P20248); experiment: Inhibition of CDK2/Cyclin A (unknown origin) assessed as enzyme activity at 1 uM preincubated for 20 mins followed by ATP addition and measured after 120 mins in presence of [33P-gamma] ATP by hotspot kinase assay relative to control; assay type: protein-complex assay; parameters: scale not given: the % may be the effect or the level left; settings: time 140.0 min
Summary of the method: (§2)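 Radiometric filter-binding kinase assay, buffer pH 7.5 with 10 mM MgCl2 and 1% DMSO. Compound tested at a single 1.0 μM, preincubated 20 min at 25 °C. Reaction started with ATP/[γ-33P]ATP at 10 μM final, run 120 min at 25 °C. Remaining % enzyme activity reported, n=2.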

[5] = system: MV4-11; experiment: Antitumor activity against human MV4-11 cells xenografted in Balb/c nude mouse assessed as reduction in tumor volume at 40 mg/kg, iv administered once daily for 21 days (reference value: 1.00 g); assay type: functional; settings: time 21 day
[6] = target: CDK9/Cyclin K (Homo sapiens, UniProt P50750); experiment: Inhibition of CDK9/Cyclin K (unknown origin) preincubated for 20 mins followed by ATP addition and measured after 120 mins in presence of [33P-gamma] ATP by hotspot kinase assay; assay type: protein-complex assay
Sequence of CDK9/Cyclin K (P50750 whole entry): as above
Sequence of CDK9/Cyclin K (O75909 whole entry, further chain): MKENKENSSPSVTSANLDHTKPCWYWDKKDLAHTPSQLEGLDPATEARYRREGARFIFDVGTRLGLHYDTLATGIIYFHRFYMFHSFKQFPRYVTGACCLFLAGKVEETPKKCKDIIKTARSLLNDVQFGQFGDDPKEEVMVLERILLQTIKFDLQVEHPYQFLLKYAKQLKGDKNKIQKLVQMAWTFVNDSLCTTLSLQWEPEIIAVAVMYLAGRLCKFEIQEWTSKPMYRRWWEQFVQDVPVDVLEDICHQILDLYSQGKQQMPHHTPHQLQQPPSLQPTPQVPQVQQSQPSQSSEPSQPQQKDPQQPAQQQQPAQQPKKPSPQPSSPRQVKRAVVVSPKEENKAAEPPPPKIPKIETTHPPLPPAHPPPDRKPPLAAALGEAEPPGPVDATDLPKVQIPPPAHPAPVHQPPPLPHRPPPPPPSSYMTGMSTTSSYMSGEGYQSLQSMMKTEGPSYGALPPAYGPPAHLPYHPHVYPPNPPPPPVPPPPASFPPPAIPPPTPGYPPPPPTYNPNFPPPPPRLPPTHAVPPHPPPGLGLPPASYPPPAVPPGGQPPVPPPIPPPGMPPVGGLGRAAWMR
Summary of the method: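 HotSpot radioisotope filter-binding assay. Kinase and substrate were mixed at room temperature in 20 mM Hepes pH 7.5 with 10 mM MgCl2, 1 mM EGTA, 0.02% Brij35, 0.02 mg/mL BSA, 0.1 mM Na3VO4, 2 mM DTT and 1% DMSO. Compound was added in a 3-fold dilution series starting at 1, 10 or 27 μM and preincubated 20 min at 25 °C. ATP plus [γ-33P]ATP (10 μM final) was then added for 120 min at 25 °C. IC50 from curve fit, duplicate mean.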

[7] = species on record: Homo sapiens; experiment: Selectivity index, ratio of IC50 for CDK2/Cyclin A (unknown origin) to IC50 for CDK9/Cyclin T1 (unknown origin)
[8] = target: Cyclin-dependent kinase 7/ cyclin H (Homo sapiens, UniProt P50613); experiment: Inhibition of CDK7/Cyclin H (unknown origin) preincubated for 20 mins followed by ATP addition and measured after 120 mins in presence of [33P-gamma] ATP by hotspot kinase assay; assay type: protein-complex assay; summary of the method: as §1
Sequence of Cyclin-dependent kinase 7/ cyclin H (P51946 whole entry): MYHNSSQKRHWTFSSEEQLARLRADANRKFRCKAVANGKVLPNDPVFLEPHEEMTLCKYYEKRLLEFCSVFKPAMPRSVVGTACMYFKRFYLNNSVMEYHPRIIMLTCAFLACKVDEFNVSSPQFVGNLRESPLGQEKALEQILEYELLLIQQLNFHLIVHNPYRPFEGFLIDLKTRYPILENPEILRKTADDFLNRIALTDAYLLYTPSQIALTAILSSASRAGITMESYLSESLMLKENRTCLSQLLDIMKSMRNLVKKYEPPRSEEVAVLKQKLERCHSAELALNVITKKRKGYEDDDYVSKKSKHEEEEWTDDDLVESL
Sequence of Cyclin-dependent kinase 7/ cyclin H (P50613 whole entry): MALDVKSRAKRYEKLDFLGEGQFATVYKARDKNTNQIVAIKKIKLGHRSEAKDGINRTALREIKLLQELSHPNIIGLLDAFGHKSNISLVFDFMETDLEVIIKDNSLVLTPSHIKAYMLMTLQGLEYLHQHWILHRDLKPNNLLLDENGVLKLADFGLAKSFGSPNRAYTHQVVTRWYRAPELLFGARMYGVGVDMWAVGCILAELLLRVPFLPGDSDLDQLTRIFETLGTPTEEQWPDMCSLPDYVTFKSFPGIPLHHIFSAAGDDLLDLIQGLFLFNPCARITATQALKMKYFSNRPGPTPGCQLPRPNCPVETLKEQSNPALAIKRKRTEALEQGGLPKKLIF

[9] = target: CDK9/cyclin T1 (Homo sapiens) (UniProt O60563+P50750); experiment: Inhibition of CDK9/Cyclin T1 (unknown origin) assessed as enzyme activity at 1 uM preincubated for 20 mins followed by ATP addition and measured after 120 mins in presence of [33P-gamma] ATP by hotspot kinase assay relative to control; assay type: protein-complex assay; parameters: scale not given: the % may be the effect or the level left; settings: time 140.0 min; summary of the method: as §2
[10] = Metabolic stability in dog liver microsomes assessed as intrinsic clearance at 1 uM incubated up to 60 mins in presence of NADPH by LC-MS/MS analysis; assay type: ADME, Canis lupus familiaris, Microsome; settings: read-out: CLH
Summary of the method: (§3)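 Liver microsomes (0.5 mg/mL) incubated at 37 °C with compound at 1.0 μM final, 3 mM MgCl2 and 1 mM NADPH in 100 mM PBS pH 7.4. Samples taken at 0, 5, 15, 30, 60 min; remaining parent measured by LC-MS/MS. k = −slope, T1/2 = 0.693/k, CLint = k/microsomal protein concentration. Midazolam served as control.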

[11] = Metabolic stability in monkey liver microsomes assessed as half life at 1 uM incubated up to 60 mins in presence of NADPH by LC-MS/MS analysis; assay type: ADME, Macaca mulatta, Microsome; settings: rhesus monkey; summary of the method: as §3
[12] = Metabolic stability in rat liver microsomes assessed as intrinsic clearance at 1 uM incubated up to 60 mins in presence of NADPH by LC-MS/MS analysis; assay type: ADME, Microsome; settings: read-out: CLH; summary of the method: as §3
[13] = Metabolic stability in human liver microsomes assessed as intrinsic clearance at 1 uM incubated up to 60 mins in presence of NADPH by LC-MS/MS analysis; assay type: ADME, Microsome; settings: read-out: CLH; summary of the method: as §3
[14] = Metabolic stability in human liver microsomes assessed as half life at 1 uM incubated up to 60 mins in presence of NADPH by LC-MS/MS analysis; assay type: ADME, Microsome; summary of the method: as §3
[15] = Metabolic stability in monkey liver microsomes assessed as intrinsic clearance at 1 uM incubated up to 60 mins in presence of NADPH by LC-MS/MS analysis; assay type: ADME, Macaca mulatta, Microsome; settings: rhesus monkey, read-out: CLH; summary of the method: as §3
[16] = Metabolic stability in rat liver microsomes assessed as half life at 1 uM incubated up to 60 mins in presence of NADPH by LC-MS/MS analysis; assay type: ADME, Microsome; summary of the method: as §3
[17] = Metabolic stability in dog liver microsomes assessed as half life at 1 uM incubated up to 60 mins in presence of NADPH by LC-MS/MS analysis; assay type: ADME, Canis lupus familiaris, Microsome; summary of the method: as §3

SMILES	IC50 [1] [nM]	IC50 [2] [nM]	IC50 [3] [nM]	Activity [4] [%]	other results
COc1ccccc1-c1ccnc(Nc2ccc3c(N4CCOCC4)c(C(C)=O)c(=O)oc3c2)n1	1280	1010	3.1	–	–
CCN1CCN(c2c(C(C)=O)c(=O)oc3cc(Nc4nccc(-c5ccc(F)cc5OC)n4)ccc23)CC1	–	740	10.5	61.8	–
CCc1ccccc1-c1ccnc(Nc2ccc3c(N4CCOCC4)c(C(C)=O)c(=O)oc3c2)n1	–	9840	66.5	40.5	–
CCC(=O)c1c(N2CCOCC2)c2ccc(Nc3ncc(F)c(-c4ccc(F)cc4OC)n3)cc2oc1=O	338	420	0.7	–	–
COc1ccccc1-c1ccnc(Nc2ccc3c(N4CCCNCC4)cc(=O)oc3c2)n1	2060	1680	11.7	–	–
COc1ccccc1-c1ccnc(Nc2ccc3c(N4CCOCC4)cc(=O)oc3c2)n1	–	4570	47.2	57.9	–
COc1ccc(F)cc1-c1ccnc(Nc2ccc3c(N4CCOCC4)c(C(C)=O)c(=O)oc3c2)n1	–	1740	21.8	49.6	–
Nc1ccn([C@@H]2O[C@H](CO)[C@@H](O)[C@@H]2O)c(=O)n1 [CYTARABINE]	–	–	–	–	Activity [5]: 0.26 g
CC(=O)c1c(C)c2ccc(Nc3nccc(-c4cccnc4)n3)cc2oc1=O	1210	12900	184	–	IC50 [6]: 235 nM; Ratio IC50 [7]: 7; IC50 [8]: > 27000 nM
COc1cc(F)ccc1-c1nc(Nc2ccc3c(N4CCOCC4)c(C(C)=O)c(=O)oc3c2)ncc1Cl	401	1010	3.6	–	–
COc1cc(F)ccc1-c1ccnc(Nc2ccc3c(N4CCCCC4)c(C(C)=O)c(=O)oc3c2)n1	–	730	6.5	73.1	–
CC(=O)c1c(N2CCOCC2)c2ccc(Nc3cc(-c4ccccc4C)ncn3)cc2oc1=O	–	–	–	–	Activity [9]: 92.2%
COc1ccccc1-c1cc(Nc2ccc3c(C)c(C(C)=O)c(=O)oc3c2)ncn1	–	> 10000	37.6	64.5	–
COc1cccc(-c2ccnc(Nc3ccc4c(N5CCOCC5)c(C(C)=O)c(=O)oc4c3)n2)c1OC	–	5070	–	–	Activity [9]: 51.7%
COc1ccccc1-c1ccnc(Nc2ccc3c(C)c(C(C)=O)c(=O)oc3c2)n1	451	10200	6.5	–	–
Cc1ncc2n1-c1ccc(Cl)cc1C(c1ccccc1F)=NC2 [MIDAZOLAM]	–	–	–	–	microsomal CLint at 1 µM [10]: 1500 µL/min/mg; half-life at 1 µM [11]: 6.29 min; microsomal CLint at 1 µM [12]: 908 µL/min/mg; microsomal CLint at 1 µM [13]: 287 µL/min/mg; half-life at 1 µM [14]: 12.1 min; microsomal CLint at 1 µM [15]: 551 µL/min/mg; half-life at 1 µM [16]: 3.82 min; half-life at 1 µM [17]: 2.31 min
COc1cc(F)ccc1-c1ccnc(Nc2ccc3c(N4CCN(C)CC4)c(C(C)=O)c(=O)oc3c2)n1	–	520	16.4	74.8	–
CC(=O)c1c(N2CCOCC2)c2ccc(Nc3nccc(-c4ccccc4C)n3)cc2oc1=O	–	–	489	–	–
COc1ccc(-c2ccnc(Nc3ccc4c(N5CCOCC5)c(C(C)=O)c(=O)oc4c3)n2)c(OC)c1	–	820	54.2	46.3	–
COc1cc(F)ccc1-c1nc(Nc2ccc3c(N4CCN(C)CC4)c(C(C)=O)c(=O)oc3c2)ncc1Cl	642	1390	1.7	–	–

SMILES	IC50 [1] [nM]	IC50 [2] [nM]	IC50 [3] [nM]	Activity [4] [%]	other results
CC(=O)c1c(N2CCOCC2)c2ccc(Nc3nccc(-c4c(F)cccc4F)n3)cc2oc1=O	–	> 10000	267	–	–
COc1cc(F)ccc1-c1nc(Nc2ccc3c(N4CCN(C)CC4)c(C(C)=O)c(=O)oc3c2)ncc1F	336	400	1.5	–	–
COc1cccc(F)c1-c1ccnc(Nc2ccc3c(N4CCOCC4)c(C(C)=O)c(=O)oc3c2)n1	–	520	13.7	58.7	–
COc1cc(F)ccc1-c1nc(Nc2ccc3c(N4CCCNCC4)c(C(C)=O)c(=O)oc3c2)ncc1F	496	420	1.6	–	–
CCC(=O)c1c(N2CCOCC2)c2ccc(Nc3nccc(-c4ccc(F)cc4OC)n3)cc2oc1=O	1090	430	3.6	–	–
CCc1ccccc1-c1cc(Nc2ccc3c(N4CCOCC4)c(C(C)=O)c(=O)oc3c2)ncn1	–	–	–	–	Activity [9]: 90%
COc1ccc(-c2ccnc(Nc3ccc4c(N5CCOCC5)c(C(C)=O)c(=O)oc4c3)n2)cc1	–	6490	81.7	21.6	–
COc1ccccc1-c1ccnc(Nc2ccc3c(N4CCNCC4)cc(=O)oc3c2)n1	3660	1340	25.3	–	–
COc1cccc(-c2ccnc(Nc3ccc4c(N5CCOCC5)c(C(C)=O)c(=O)oc4c3)n2)c1	–	1490	18.4	54.1	–
CC(=O)c1c(N2CCOCC2)c2ccc(Nc3nccc(-c4ccccc4[N+](=O)[O-])n3)cc2oc1=O	–	> 10000	2340	–	–
CC(=O)c1c(N2CCOCC2)c2ccc(Nc3nccc(-c4ccccc4)n3)cc2oc1=O	–	–	228	–	–
CC(=O)c1c(N2CCOCC2)c2ccc(Nc3nccc(-c4ccccc4C(F)(F)F)n3)cc2oc1=O	–	–	2490	–	–
COc1ccccc1-c1cc(Nc2ccc3c(N4CCOCC4)c(C(C)=O)c(=O)oc3c2)ncn1	3420	> 10000	210	–	–
CC(=O)c1c(N2CCOCC2)c2ccc(Nc3cc(-c4ccccc4)ncn3)cc2oc1=O	–	–	–	–	Activity [9]: 104%
CCc1c(N2CCOCC2)c2ccc(Nc3nccc(-c4ccccc4OC)n3)cc2oc1=O	10900	4720	67.3	–	–
COc1cc(F)ccc1-c1nc(Nc2ccc3c(N4CCOCC4)cc(=O)oc3c2)ncc1F	–	3110	1.6	22	–
CC(=O)c1c(N2CCOCC2)c2ccc(Nc3cc(-c4ccccc4C(F)(F)F)ncn3)cc2oc1=O	–	–	–	–	Activity [9]: 106%
COc1cc(F)ccc1-c1ccnc(Nc2ccc3c(N4CCOCC4)cc(=O)oc3c2)n1	1330	2280	18.2	–	–
CCN1CCN(c2c(C(C)=O)c(=O)oc3cc(Nc4ncc(F)c(-c5ccc(F)cc5OC)n4)ccc23)CC1	305	550	1.2	–	–
